# Screening data: PubChem BioAssay, Johns Hopkins Ion Channel Center
# MrgX1 PAM = human MrgX1 positive allosteric modulation, primary screen. MrgX1-HEK293, Fluo-4 calcium flux, FDSS; hits give high values. B-score at 10 µM. actives 0.63% (n = 310,000). AID 588675;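 active = plate-corrected calcium response at least 3 library SD above typical, normal starting fluorescence, not activating the receptor alone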;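 note: compound read alongside a low EC10 to EC30 dose of BAM8-22 agonist; peak minus trough fluorescence over baseline measured at the second addition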
# Target sequence (Q96LB2 whole entry, looked up): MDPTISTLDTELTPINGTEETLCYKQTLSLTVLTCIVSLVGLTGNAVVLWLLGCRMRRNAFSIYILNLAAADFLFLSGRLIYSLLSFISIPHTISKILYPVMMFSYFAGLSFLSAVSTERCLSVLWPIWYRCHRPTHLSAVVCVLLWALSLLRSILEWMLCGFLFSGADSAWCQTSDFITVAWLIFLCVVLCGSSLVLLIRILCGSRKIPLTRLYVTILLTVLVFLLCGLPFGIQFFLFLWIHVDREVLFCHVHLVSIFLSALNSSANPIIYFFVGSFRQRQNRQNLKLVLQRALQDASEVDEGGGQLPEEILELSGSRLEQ
# MrgX1 antag = human MrgX1 receptor antagonism, primary screen | Q96LB2 | actives 1.3% (n = 310,000) | B-score at 10 µM | AID 588676 | MRGX1-HEK293 calcium flux, Fluo-4, BAM8-22 antagonism; hits give low values;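 active = calcium-response B-score plate-corrected more than 3 library SD below zero, starting fluorescence within 5 deviations, no agonist response on first addition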;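 note: peak minus trough fluorescence over baseline after final BAM8-22 challenge near maximal dose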
# RGS4 act = RGS4 potentiation or activation; HEK293 M3R/inducible RGS4, carbachol calcium flux Fluo4; hits give low values; B-score at 10 µM; actives 0.92% (n = 310,000); AID 463111;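 active = B-score of the integrated calcium signal more than 4 SD below the library mean, with starting fluorescence not abnormally high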;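 note: negative B-score means reduced calcium response which marks RGS4 activation or potentiation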
#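 Assay system: HEK293 FlpIn-TREx cells, stable M3R, doxycycline-inducible RGS4 / Probe or stimulus: carbachol, ECmax concentration / Times: overnight RGS4 induction, 30 min dye load 37 °C, 20 min compound RT / Signal: kinetic calcium fluorescence imaging with Fluo4-AM dye, 2 µM / Measure: Agonist-evoked peak-minus-minimum fluorescence over baseline, integrated ratio, B score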
# RGS4 block = inhibitors of human RGS4 | B-score at 10 µM | P49798 | HEK293 M3R/RGS4 inducible, Fluo-4 calcium flux; hits give high values; triggered by carbachol at its EC20 | actives 0.45% (n = 310,000);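 active = B-score, a plate-corrected calcium signal, over three deviations above library mean, with baseline fluorescence within five deviations of library mean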;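 note: RGS4 expression induced by doxycycline in cells with stable M3 receptor; B-score is computed from the integrated fluorescence ratio over baseline after carbachol; higher B-score means a larger calcium signal and so more RGS4 inhibition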
# Target sequence (P49798 whole entry, looked up): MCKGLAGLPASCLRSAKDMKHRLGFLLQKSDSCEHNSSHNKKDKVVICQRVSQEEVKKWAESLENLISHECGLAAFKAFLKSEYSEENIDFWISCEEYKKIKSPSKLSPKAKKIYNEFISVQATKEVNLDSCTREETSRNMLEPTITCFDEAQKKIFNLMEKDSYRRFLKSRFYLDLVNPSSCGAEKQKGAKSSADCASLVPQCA
# MrgX1 agonist = activates human MrgX1 receptor signaling. Q96LB2. MrgX1-HEK293 cells, Fluo-4 calcium fluorescence, agonist mode; hits give high values. B-score at 10 µM. actives 0.44% (n = 310,000). AID 588627;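 active = calcium response B-score plate-corrected fluorescence ratio at least 3 library SD, with starting fluorescence B-score inside 5 SD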
#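 Material: MrgX1-expressing HEK293 cells / Dosing: compound as first of three additions / Incubation: overnight seeding, then 1 h dark dye loading / Signal: Fluo-4 NW calcium fluorescence / Evaluation: B-scored fluorescence response ratio / Benchmarks: positive and negative control wells on each plate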
# MrgX1 antag conf = confirmation of human MrgX1 receptor antagonists | shares compounds with MrgX1 antag | MrgX1-HEK293, BAM8-22 calcium flux, Fluo-4; hits give low values | remaining BAM8-22 calcium response % of control (hits give low values), % at 10 µM | actives 19% (n = 2,300);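 active = remaining agonist calcium response no higher than 100% minus 3 SD of agonist-only control wells, with starting fluorescence near control levels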;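 note: agonist BAM8-22 given at a near maximal EC90 to ECmax level; peak minus minimum fluorescence divided by baseline after agonist addition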
# HEK293 Ca flux = MrgX1 antagonist counter-screen hit in parental HEK293 cells; shares compounds with MrgX1 antag; Fluo-4 calcium fluorescence, FDSS; fluorescence ratio F(max-min)/F0 at 10 µM; actives 2% (n = 4,000); AID 624111;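 active = duplicate-averaged calcium fluorescence ratio at least three times the standard deviation of buffer wells, a nonspecific response in parental cells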
# HEK293 Ca counter = activity in parental HEK293 cells without MrgX1; actives 0.4% (n = 4,000); shares compounds with MrgX1 antag; parental HEK293 calcium flux, Fluo-4 fluorescence ratio; hits give high values; fluorescence ratio F(max-min)/F0 at 10 µM; AID 624114;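 active = calcium fluorescence ratio, averaged over duplicates, at least 3 SD of the buffer-well ratio, meaning a nonspecific response in receptor-free cells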;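 note: untransfected parental HEK293 lacking MrgX1 used as counterscreen for MrgX1 allosteric activators; fluorescence change taken during the second addition on a kinetic imager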
# HEK293 Ca cntr2 = counter-screen for MrgX1 activators: effect in parental HEK293 cells; fluorescence ratio F(max-min)/F0 at 10 µM; actives 8.7% (n = 4,000); Fluo-4 calcium fluorescence (FDSS); hits give high values; shares compounds with MrgX1 antag;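 active = calcium fluorescence ratio at least three times the spread of buffer wells, meaning a non-specific response in parental cells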
# Numbers stand for hits; n = inactive; x = not tested or not shown. Shown are actives, neighbours in structure and some others; about 3.5% of the full set was active somewhere.
SMILES,MrgX1 PAM,MrgX1 antag,RGS4 act,RGS4 block,MrgX1 agonist,MrgX1 antag conf,HEK293 Ca flux,HEK293 Ca counter,HEK293 Ca cntr2
CN(C)CCCC(C)(O)C(Cc1ccccc1)c1ccccc1 (centres undefined),n,-6.51,n,n,n,n,n,n,n
Cn1c(N)c(C(=O)COC(=O)[C@@H]2CCCN2S(=O)(=O)c2ccc(Cl)cc2)c(=O)n(C)c1=O,n,-6.06,n,n,n,n,n,n,n
CCOC(=O)c1c(-c2ccc(C)cc2)csc1NC1=NS(=O)(=O)c2ccccc21,n,-6.8,n,n,n,n,n,n,n
CN(C)C1=NC[C@H](Cc2ccccc2)N1CCCC1CCCC1,n,-5.6,x,x,n,n,n,n,n
CCc1noc(C)c1C(=O)N1CCCSC1=Nc1ccccc1C(C)C,n,n,n,n,n,x,x,x,x
COc1cccc(Oc2c(C)oc3c(CN4CCCC4)c(O)ccc3c2=O)c1,n,n,n,n,n,x,x,x,x
O=C(Nc1ccc(N2CCOCC2)cc1N1CCOCC1)c1ccc([N+](=O)[O-])cc1Cl,n,n,n,n,n,x,x,x,x
CC(C)Cc1nnc(NC(=O)CCC(=O)NC2CCCc3ccccc32)s1 (centres undefined),n,-5.2,n,n,n,n,n,n,n
O=C(c1nc2ccccc2s1)N1CCSCC1,n,-10,n,n,n,n,n,n,n
CN1CCc2c(sc3c2C(=O)NC(c2ccccc2)N3)C1 (centres undefined),n,-9.5,n,n,n,n,n,n,n
Cc1ccc(NC(=O)C(=O)NCc2ccc(/C=N/NC(=O)c3c(C)nc4ccccn34)o2)cc1,n,n,n,n,n,x,x,x,x
CC(C)Oc1ccc(C(=O)NCc2ccco2)cc1,n,-5.91,n,n,n,n,n,n,n
O=C(NCCCn1ccnc1)c1cc(S(=O)(=O)N2CCOCC2)c(Cl)cc1Cl,n,-5.1,n,n,n,n,n,n,n
CCOC(=O)C1=C(CC)Nc2ccccc2N=C1NC(=O)Nc1ccc(Cl)c(Cl)c1,n,-6.1,n,n,n,49.8%,n,n,n
Cc1cc(NC(=O)CSc2nc3c(c(-c4cccnc4)c2C#N)CCC3)no1,n,-5.34,n,n,n,n,n,n,n
COCC1CCCCN1C(=O)c1cccc(OC2CCN(S(C)(=O)=O)CC2)c1 (centres undefined),n,n,n,n,n,x,x,x,x
COc1ccccc1OCCNC(=O)C1CC(=O)N(c2cccc(SC)c2)C1 (centres undefined),n,n,n,n,n,x,x,x,x
CCCC(=O)Nc1ccccc1N1CCN(C(=O)C(C)C)CC1,n,-5.2,n,n,n,n,n,n,n
COc1ccccc1N1C(=O)c2ccc(C(=O)Nc3ccc(C(=O)O)cc3)cc2C1=O,n,n,n,n,n,x,x,x,x
CC(=O)Nc1cccc(C(=O)OC(C)C(=O)NC(=O)NC2CCCCC2)c1 (centres undefined),n,-9.9,n,n,n,n,n,n,n
Cc1ccc(SCCNS(=O)(=O)c2ccc(F)cc2)cc1,n,n,n,n,n,x,x,x,x
CC(C)[C@@H](C(=O)OCC(=O)Nc1ccc2c(c1)OCO2)N1C(=O)c2ccccc2C1=O,n,-5.3,n,n,n,n,n,n,n
O=C(COc1ccc(F)cc1Cl)N(Cc1nnc(-c2ccccc2Cl)o1)C1CC1,n,n,n,n,n,x,x,x,x
CCN(CC)CCn1c2c(c(SCC(=O)Nc3ccc(F)c(F)c3)nc1=O)CCC2,n,-9.5,n,n,n,n,n,n,n
CNC(=O)COC(=O)c1nc(-n2nc(C)cc2C)ccc1Cl,n,-6.77,n,n,n,n,n,n,n
SMILES,MrgX1 PAM,MrgX1 antag,RGS4 act,RGS4 block,MrgX1 agonist,MrgX1 antag conf,HEK293 Ca flux,HEK293 Ca counter,HEK293 Ca cntr2
Cc1cc(NC(=O)Cc2c(F)cccc2Cl)no1,n,n,n,n,n,x,x,x,x
COc1cccc(C2c3c(-c4ccccc4O)n[nH]c3C(=O)N2Cc2ccco2)c1 (centres undefined),n,n,n,n,n,x,x,x,x
COc1ccccc1-c1nnc(SC2CCc3ccccc3NC2=O)s1 (centres undefined),n,-6.39,n,n,n,n,n,n,n
CCC(C)Sc1nc2c(cnn2-c2ccccc2)c(=O)[nH]1 (centres undefined),n,-4.94,n,n,n,n,n,n,n
O=C(NCc1cccs1)c1cc2ccccc2o1,n,-7.53,n,n,n,n,n,n,n
O=C(O)[C@H](Cc1ccccc1)N1C(=O)c2c(Cl)c(Cl)c(Cl)c(Cl)c2C1=O,n,-8.65,n,n,n,n,n,n,n
O=C1N/C(=N/S(=O)(=O)c2ccccc2)S/C1=C/c1cccnc1,n,n,n,n,n,x,x,x,x
COc1ccc(-c2cn(Cc3ccc(C(N)=O)cc3)c(-c3ccncc3)n2)cc1,n,n,x,x,n,x,x,x,x
COc1ccc2oc(C(=O)OCC(=O)NCc3ccccc3OC)c(C)c2c1,n,-5.1,n,n,n,n,n,n,n
COc1ccccc1Nc1nc2ccccc2n1C,n,-4.8,n,n,n,n,n,n,n
Cc1ccc(-c2nn(-c3ccccc3)cc2CNCc2ccccc2)cc1,n,n,n,n,n,x,x,x,x
Cc1ccc(NS(=O)(=O)c2ccc(NC(=O)c3ccccc3C(=O)O)cc2)cc1C,n,n,n,n,n,x,x,x,x
CC(C)N(Cc1ccccc1)C(=O)C1CCN(c2ncnc3c2nc2n3CCCCC2)CC1,n,-4.76,n,n,n,n,n,n,56.8
COc1ccc(CCNC(=O)CN2C(=O)C3(OCCCO3)c3ccccc32)cc1OC,n,-5.4,n,n,n,84%,n,n,n
O=C(C1CCCN(Cc2ccc3c(c2)OCO3)C1)N1CCCC1 (centres undefined),n,n,n,n,n,x,x,x,x
CC(=O)Nc1ccc(NC(=O)Cn2cnc3c(nnn3Cc3ccc(F)cc3)c2=O)cc1,n,-6.8,n,n,n,n,n,n,n
Cc1nn(CC(=O)c2ccc(Cl)s2)c(C)c1[N+](=O)[O-],n,n,n,n,n,x,x,x,x
CCOc1cccc(NC(=O)/C(C#N)=C\c2cn(CC(=O)O)c3ccccc23)c1,n,n,n,n,n,x,x,x,x
CC(=O)N1CCOc2ccc(S(=O)(=O)NCCc3cccc(C)c3)cc21,n,n,n,n,n,x,x,x,x
COc1cc(/C=C2\C(=N)N3N=C(S(C)(=O)=O)SC3=NC2=O)cc(OC)c1OCCOc1ccc(C)cc1,n,n,n,n,n,x,x,x,x
